For one experiment, the system named is Vero. Briefly: Cytotoxicity against african green monkey Vero cells. The experiment is classed as cell-based. The following applies: Chlorocebus sabaeus. In short, it runs like this: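 Vero cells exposed to compound for 72 h; viability read by XTT staining; IC50 given in μg/ml.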
In experiment [1] the test system is Saccharomyces cerevisiae. Kind of experiment: DNA damaging activity against DNA repair-deficient RS 322YK (rad 52Y) yeast assessed as drug level required to produce 12 mm zone of inhibition. The experiment is classed as functional. In short, it runs like this: (§1)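 Agar well-diffusion test on yeast: sample placed in 100 μl wells and growth-inhibition zones measured. Potency given as IC12 in μg/ml, the concentration giving a 12 mm inhibition zone. rad 52 strain RS 322 YK lacks the recombination pathway for double-strand-break repair. RS 188 N is the repair-proficient RAD+ counterpart.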

Experiment [2] relates to Saccharomyces cerevisiae. Kind of experiment: DNA damaging activity against RS 188N (RAD+) yeast assessed as drug level required to produce 12 mm zone of inhibition. The experiment is classed as functional. A digest of the protocol:
as §1

Molecules are shown by their SMILES. ≈ marks a conversion by molar mass, not a printed value.

On to `CC(O)c1cc2c(o1)C(=O)c1ccccc1C2=O` (stereo not given), for which the IC50 (usually the concentration needed to halve the response being measured) in the experiment on Vero is 0.41 µg/mL (≈ 1.69 µM). Besides, the figures for the IC12 with Saccharomyces cerevisiae [1] and in the experiment with Saccharomyces cerevisiae [2] were 14 µg/mL and 180 µg/mL, respectively.
For `CC(O)c1cc2c(o1)C(=O)c1cccc(O)c1C2=O` (stereo not given), in that order: 0.21 µg/mL (≈ 0.813 µM), 3 µg/mL and 10 µg/mL.
Regarding `C=C(C)C1CC2=C(O1)C(=O)c1cccc(O)c1C2=O` (stereo not given), the IC12 was determined as 80 µg/mL with Saccharomyces cerevisiae [1] and 140 µg/mL in the experiment on Saccharomyces cerevisiae [2].
In the experiment on Vero, `C=C(C)[C@@H]1OC2=C(C(=O)c3c(ccc(OC)c3OC)C2=O)[C@@H]1O` registered an IC50 of 3.7 µg/mL (≈ 11.7 µM). For the same compound, the IC12 is 47 µg/mL with Saccharomyces cerevisiae [1] and over 1000 µg/mL in the experiment with Saccharomyces cerevisiae [2].
For `C=C(C)[C@H]1CC2=C(O1)C(=O)c1cccc(OC)c1C2=O`, in that order: 4.3 µg/mL (≈ 15.9 µM), 48 µg/mL and 280 µg/mL.
The like results for `C=C(C)[C@H]1CC2=C(O1)C(=O)c1ccc(OC)c(OC)c1C2=O` were, in that order, 4.7 µg/mL (≈ 15.7 µM), 33 µg/mL and 120 µg/mL.
For `CC[C@@]1(O)C(=O)OCc2c1cc1n(c2=O)Cc2cc3ccccc3nc2-1` [CAMPTOTHECIN], in that order: 0.054 µg/mL (≈ 0.155 µM), 0.6 µg/mL and 110 µg/mL.

For the origin of these results see ChEMBL document CHEMBL1147367, “Bioactive furanonaphthoquinones from Crescentia cujete” (J Nat Prod, 1993).
